Assay results as given in PMC7261373 (Journal of medicinal chemistry, 2019).
Each block holds one molecule with its values, some of them ahead of it.

Key:
[1] = target: T1, ERα (Homo sapiens, UniProt P03372); experiment: ER in-cell western; type: cell-based; conditions: MCF7:WS8, 24 h treatment
T1 sequence (P03372 1-595): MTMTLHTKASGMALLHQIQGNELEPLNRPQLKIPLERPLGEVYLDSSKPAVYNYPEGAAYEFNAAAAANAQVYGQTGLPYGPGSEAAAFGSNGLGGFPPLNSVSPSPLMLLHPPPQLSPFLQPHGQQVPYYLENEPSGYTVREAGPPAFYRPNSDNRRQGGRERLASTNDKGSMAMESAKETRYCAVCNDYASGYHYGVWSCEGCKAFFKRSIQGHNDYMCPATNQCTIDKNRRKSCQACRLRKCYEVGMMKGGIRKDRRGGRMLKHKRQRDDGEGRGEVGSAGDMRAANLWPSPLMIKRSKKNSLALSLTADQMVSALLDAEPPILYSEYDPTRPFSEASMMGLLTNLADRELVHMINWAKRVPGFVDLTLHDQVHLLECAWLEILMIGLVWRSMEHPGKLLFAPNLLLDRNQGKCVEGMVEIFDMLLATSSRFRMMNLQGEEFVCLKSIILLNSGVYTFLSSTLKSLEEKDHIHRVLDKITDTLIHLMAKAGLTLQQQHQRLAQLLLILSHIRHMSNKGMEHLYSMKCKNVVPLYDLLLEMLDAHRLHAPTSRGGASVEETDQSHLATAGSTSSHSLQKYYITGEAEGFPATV
Outline: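 MCF7:WS8 cells were stripped for 2 days (phenol red-free medium, stripped FBS), plated at 2.5 × 10^4 cells/well, grown 48 h, then treated 24 h. They were fixed and stained with anti-ERα (H10) by the in-cell western protocol. The IRDye 800CW signal was normalized to CellTag 700 stain.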

[2] = tested on: MCF7:5C cells; experiment: DNA content assay, 2D growth inhibition of MCF7:5C cells; type: cell-based; conditions: for growth inhibition, result in words: 2D culture
Outline: (§1)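 Cells were seeded at 5000/well in 96-well plates and treated with 0.01% (v/v) DMSO vehicle or serially diluted test compound. MCF7:WS8 cells were estrogen-stripped for 2 days beforehand (phenol red-free RPMI-1640, stripped FBS) and read on day 5. MCF7:5C cells, kept in phenol red-free RPMI-1640 with charcoal:dextran-stripped FBS, were read on day 7. Lysis was at −80 °C overnight, then Hoechst 33258 fluorescence was measured in TNE buffer. Data were normalized to vehicle and no cells, from ≥3 biological and analytical replicates.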

[3] = Preliminary PK screen, plasma and brain concentrations by LC-MS/MS; type: in vivo, C57BL/6 mice; conditions: for concentration in the brain: 0.5 and 2 h, 100 mg/kg oral
[4] = tested on: MCF7:TAM1 spheroids; experiment: Spheroid growth assay; type: cell-based; conditions: 10 nM, 14 days, ATP content
Outline: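 MCF7:TAM1 cells, maintained in phenol red-free stripped RPMI-1640 containing 1 μM of the selecting antiestrogen, were plated at 1000–1500 cells/well in ultra-low-attachment round-bottom plates. Spheroids grew untreated for 1–3 days. Half the medium was then replaced with 2× treatment medium, and 1× treatment was repeated every 2–3 days over 14 days; vehicle was 0.01% DMSO. Viability was read by CellTiter-Glo 3D luminescence, normalized to vehicle (1.0) and background (0.0). Three biological and analytical replicates were run, analysed by one-way ANOVA versus vehicle.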

[5] = tested on: ERE-luciferase; type: cell-based; conditions: MCF7:WS8, in competition with 1 nM E2
Outline: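 MCF7:WS8 cells were grown 3 days in phenol red-free RPMI-1640 with stripped FBS, plated at 1 × 10^5 cells/well, and held 24 h. They were then co-transfected for 6 h (Lipofectamine 2000, Opti-MEM) with pERE-luciferase (three Xenopus vitellogenin A2 EREs driving firefly luciferase) and pRL-TK Renilla. Cells were treated with test compound plus 1 nM E2 for 18 h before dual-luciferase readout.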

[6] = tested on: MCF7:WS8 cells; experiment: DNA content assay, 2D growth inhibition of MCF7:WS8 cells; type: cell-based; conditions: for growth inhibition, result in words: MCF7:WS8, 2D culture
Outline: as §1

[7] = tested on: T47D:WT, T47D:TYS (Y537S) and T47D:TDG (D538G) cells; experiment: Spheroid growth assay; type: cell-based; conditions: 10 nM, 11 days treatment
[8] = target: T1, ERα; experiment: ER western assay with proteasomal inhibitor MG-132 in MCF7:WS8 cells; type: cell-based; conditions: MCF7:WS8, 10 nM, MG-132 1 μM, western blot
[9] = Full PK analysis of 37d; type: in vivo, CD-1 mice; conditions: CD-1, mouse, plasma, po, 50 mg/kg
Outline: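 Test compound was given orally at 50 mg/kg as a solution in water and 10% SBE-β-CD/PEG-400 (9:1 v/v). Plasma was sampled at 10 time points. Samples were diluted in 50% acetonitrile, with working standards serially diluted in 50% acetonitrile in water, and quantified by LC-MS/MS.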

ERα degradation by ICW, result in words [1]: reduced efficacy
SMILES: Cc1ccccc1C(=O)c1sc2cc(O)ccc2c1Oc1ccc(OCCN2CCC2)cc1 [30a, (3-(4-(2-(Azetidin-1-yl)ethoxy)phenoxy)-6-hydroxybenzo[b]-thiophen-2-yl)(o-tolyl)methanone]
growth inhibition, result in words [2]: significantly reduced efficacy

ERα degradation by ICW, result in words [1]: reduced efficacy
SMILES: Cc1cc(O)ccc1C(=O)c1sc2cc(O)ccc2c1Oc1ccc(OCCN2CC(CF)C2)cc1 [30h, (3-(4-(2-(3-(Fluoromethyl)azetidin-1-yl)ethoxy)phenoxy)-6-hydroxybenzo[b]thiophen-2-yl)(4-hydroxy-2-methylphenyl)-methanone]
antagonism of ERE-luciferase induction by E2, potency in words [5]: lower potency

ERα degradation by ICW, result in words [1]: reduced efficacy
SMILES: Cc1cc(F)cc(C)c1C(=O)c1sc2cc(O)ccc2c1Oc1ccc(OCCN2CC[C@H](CF)C2)cc1 [30n, (S)-(4-Fluoro-2,6-dimethylphenyl)(3-(4-(2-(3-(fluoromethyl)-pyrrolidin-1-yl)ethoxy)phenoxy)-6-hydroxybenzo[b]thiophen-2-yl)-methanone]

ERα degradation by ICW, result in words [1]: did not induce ER degradation
SMILES: Cc1ccccc1C(=O)c1sc2cc(O)ccc2c1Oc1ccc(OCCN2CCCCC2)cc1 [30o, (6-Hydroxy-3-(4-(2-(piperidin-1-yl)ethoxy)phenoxy)benzo[b]-thiophen-2-yl)(o-tolyl) Methanone]
growth inhibition, result in words [2]: did not inhibit growth

ERα degradation by ICW, result in words [1]: low efficacy
SMILES: Cc1cc(F)cc(C)c1C(=O)c1sc2cc(O)ccc2c1Oc1ccc(OC2CN(C3CC3)C2)cc1 [37f, (3-(4-((1-Cyclopropylazetidin-3-yl)oxy)phenoxy)-6-hydroxybenzo[b]thiophen-2-yl)(4-fluoro-2,6-dimethylphenyl)-methanone]
growth inhibition, result in words [6]: potent and effective
growth inhibition, result in words [2]: loss of efficacy
antagonism of ERE-luciferase induction by E2, potency in words [5]: lower potency

IC50 ([6]; MCF7:WS8, 96 h, read-out: pIC50, inhibition of cell growth (converted)): 0.631 to 1.58 nM
IC50 ([2]; 144 h, read-out: pIC50, inhibition of cell growth (converted)): 0.631 to 1.58 nM
concentration in the brain, in words ([3]; 30 min, s.c.): below the limit of quantification
SMILES: C[C@]12CC[C@@H]3c4ccc(O)cc4C[C@@H](CCCCCCCCC[S+]([O-])CCCC(F)(F)C(F)(F)F)[C@H]3[C@@H]1CC[C@@H]2O (stereo partly drawn) [compound 2, fulvestrant, reference compound]
inhibition of spheroid growth, in words [4]: greater efficacy

Further lines, the molecule ahead of its results:

SMILES: Cc1cc(F)cc(C)c1C(=O)c1sc2cc(O)ccc2c1Oc1ccc(OCCN2CC(CF)C2)cc1 [30f, (4-Fluoro-2,6-dimethylphenyl)(3-(4-(2-(3-(fluoromethyl)azetidin-1-yl)ethoxy)phenoxy)-6-hydroxybenzo[b]thiophen-2-yl)-methanone]
concentration in the brain [3]: 600 to 750 nM
inhibition of spheroid growth, in words [4]: greater efficacy

SMILES: O=C(c1ccc(O)cc1)c1sc2cc(O)ccc2c1Oc1ccc(OCCN2CC(CF)C2)cc1 [30g, (3-(4-(2-(3-(Fluoromethyl)azetidin-1-yl)ethoxy)phenoxy)-6-hydroxybenzo[b]thiophen-2-yl)(4-hydroxyphenyl)methanone]
growth inhibition, result in words [2]: lost efficacy

SMILES: Cc1ccccc1C(=O)c1sc2cc(O)ccc2c1Oc1ccc(OCCN2CC[C@@H](CF)C2)cc1 [30l, (R)-(3-(4-(2-(3-(Fluoromethyl)pyrrolidin-1-yl)ethoxy)phenoxy)-6-hydroxybenzo[b]thiophen-2-yl)(o-tolyl)methanone]
growth inhibition, result in words [6]: superior potency and efficacy to 2
growth inhibition, result in words [2]: superior potency and efficacy to 2

SMILES: Cc1cc(F)cc(C)c1C(=O)c1sc2cc(O)ccc2c1Oc1ccc(OCCN2CC[C@@H](CF)C2)cc1 [30m, (R)-(4-Fluoro-2,6-dimethylphenyl)(3-(4-(2-(3-(fluoromethyl)-pyrrolidin-1-yl)ethoxy)phenoxy)-6-hydroxybenzo[b]thiophen-2-yl)-methanone]
antagonism of ERE-luciferase induction by E2, potency in words [5]: lower potency

SMILES: Cc1cc(F)cc(C)c1C(=O)c1sc2cc(O)ccc2c1Oc1ccc(OC2CN(CCCF)C2)cc1 [37d, (4-Fluoro-2,6-dimethylphenyl)(3-(4-((1-(3-fluoropropyl)azetidin-3-yl)oxy)phenoxy)-6-hydroxybenzo[b]thiophen-2-yl)methanone]
efficacy in T47D spheroids, in words [7]: equally as effective as the SERDs, fulvestrant (2) and GDC-0927 (3b), and as the SERM 1b
proteasome dependence of ERα degradation, in words [8]: coadministration of a proteasome inhibitor blocked the actions
half-life [9]: 4.5 h
concentration in the brain [3]: exceeded 1 μM
inhibition of spheroid growth, in words [4]: greater efficacy

SMILES: O=C(c1ccc(OCCN2CCCCC2)cc1)c1c(-c2ccc(O)cc2)sc2cc(O)ccc12 [compound 6, raloxifene, reference compound]
growth inhibition, result in words [2]: cross-resistant
